XBP1 UPR activ = adaptive UPR (XBP1) activation. CHO-XBP1 luciferase reporter, IRE1-XBP1 UPR activation, luminescence; percent of tunicamycin response, DMSO as zero. activation, % at 20 µM. 330,000 compounds, 0.33% hits. AID 463104;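 active = versus positive control, 20 µM dose yields 30% or more activation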;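 also: 100% = tunicamycin at 10 µg/mL and 0% = DMSO only wells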
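Assay system: CHO-XBP1 luciferase reporter cells; Schedule: 6 h treatment, 37 °C; Detection: glow luminescence from Steady-Glo reagent; Benchmarks: high control tunicamycin 10 µg/mL final, low control DMSO vehicle only.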
CSC inhib = cancer stem cell inhibition; 300,000 compounds, 1.1% hits; inhibition, % at 7.5 µM; cancer stem cell-like cells viability, luminescence; AID 2717; in the data active = inhibition above about 75%; tested in HMLE shEcad cells
Beta apoptosis = beta cell apoptosis inhibition; INS-1E cytokine-induced death, ATP luminescence, 48 h; percent of positive-control rescue, neutral wells zero; protection from apoptosis, % (no concentration beside the values); 300,000 compounds, 0.8% hits; AID 435005;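 active = Every replicate reaches about 75%, or at least half do and their mean reaches it too, limit read from the data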;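 also: 0% = cytokine-treated negative control wells and 100% = positive control rescue; higher means more ATP so stronger rescue from cytokine killing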
UPR CHOP act = activators of apoptotic arm of unfolded protein response (CHOP); 330,000 compounds, 0.34% hits; CHO-CHOP luciferase reporter, UPR activation, luminescence; percent of tunicamycin response over DMSO baseline; activation, % at 10 µM;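 active = at 10 µM dose, activation of 40% or more, normalized to positive control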;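 also: 100% = tunicamycin at 10 µg/mL and 0% = DMSO alone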
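Test system: CHO-CHOP cells, stable luciferase reporter of PERK-eIF2a-CHOP signalling | Quantity: 500 CHO-CHOP cells per well | Buffer or medium: F12 plus 10% serum | Compound dosing: 10 µM single point, 0.5% DMSO | Schedule: 6 h compound treatment, 37 °C | Signal: Luciferase luminescence | Control set: Tunicamycin high control, DMSO low control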
SKKanGAS inh = blocks kanamycin growth of S. pyogenes SKKanGAS strain; BacTiter-Glo, 6 h; 300,000 compounds, 1.3% hits; inhibition, % at 7.5 µM;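 active = mean replicate score, as percent of positive control median, at least 50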;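 also: strain carries kanamycin resistance gene driven by streptokinase promoter and grows in 40 µg/ml kanamycin; loss of luminescence reflects streptokinase promoter inhibition or plain growth inhibition; 0% = median of DMSO wells and 100% = positive control at its reference dose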
Mdm2 MdmX PPI = disrupts the human Mdm2-MdmX interaction; SaOS-2 split-luciferase Mdm2/MdmX complementation, luminescence; inhibition, % at 8 µM; 330,000 compounds, 3% hits; AID 485346; O15151+Q00987;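 active = inhibition of at least 50% at 8 µM in the primary screen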
XBP1 UPR conf = adaptive UPR (XBP1) activation, confirmed; activation, % at 20 µM; CHO-XBP1 IRE1-XBP1 luciferase reporter, luminescence; AID 485299; shares compounds with XBP1 UPR activ; 1,000 compounds, 63% hits;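 active = reporter signal at least 30% of the positive control's activation in two or more of four replicate wells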;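 also: plate controls were DMSO negative control for no effect and tunicamycin 10 µg/mL positive control for full effect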
* hit, by the source's call; ? = inconclusive; . = no result shown; + = active, no number. Rows were chosen to be rich in hits. Some 4.8% of all compounds tested hit in one or more screens of this group.

SMILES | XBP1 UPR activ | CSC inhib | Beta apoptosis | UPR CHOP act | SKKanGAS inh | Mdm2 MdmX PPI | XBP1 UPR conf
CC1C(=O)C(C)C(c2ccc(Cl)cc2)NC1c1ccc(Cl)cc1 (stereo not drawn) | -3 | 55 | . | -1 | 35 | -17 | .
COc1ccc(C(C(=O)NC2CCCC2)N(C(=O)c2snc(-c3ccc(F)cc3)c2N)c2ccccc2)cc1 (stereo not drawn) | 32* | 10 | 2 | 19 | 12 | 29 | 16
Cc1cc(NC(=O)c2ccccc2F)n(-c2nc3ccccc3[nH]2)n1 | 6 | 19 | 28 | 4 | ? | 31 | .
CCOC(=O)/C(=N\Nc1ccc(C(C)=O)cc1)c1csc(Nc2ccccc2)n1 | 46* | 14 | 14 | 7 | -6 | 23 | 94*
NS(=O)(=O)c1ccc(NC(=O)COC(=O)c2cn(-c3ccccc3)nc2-c2ccc(F)cc2)cc1 | 68* | -6 | 8 | 3 | 2 | 2 | 89*
CC1(C)OC(=CC=Nc2ccc(Cl)cc2)OC1(C)C | -1 | 49 | . | 3 | 4 | 14 | .
CCCc1cc(=O)n2nc(N3CCC(C(=O)Nc4cccc(C(C)=O)c4)CC3)sc2n1 | -9 | 14 | -3 | 0 | 19 | 2 | .
Cc1ccc(/C=C/C(=O)c2c(C)nc3ccccn23)cc1 | 8 | 47 | 18 | 5 | 23 | -50 | .
CCOc1ccc(Cn2c3ccc(OC)cc3c3nc4ccccc4nc32)cc1OC | 118* | 52 | 35 | 2 | 3 | 3 | 106*
COc1cccc(C2Nc3ccc4ccccc4c3C3=C2C(=O)CCC3)c1O (stereo not drawn) | 57* | 8 | 26 | 2 | 2 | 30 | 8
O=C(NCCC1=CCCCC1)C(=O)NCC(c1ccco1)N1CCN(c2ccc(F)cc2)CC1 (stereo not drawn) | 31* | 4 | -2 | 2 | 6 | 13 | 56*
CCCCCN(C(=O)CCC(=O)OCC(=O)c1cccc(OC)c1)c1c(N)n(CCCC)c(=O)[nH]c1=O | -3 | 39 | 0 | -1 | 9 | 2 | .
Cc1ccc(-c2cc(-c3ccccc3)c3c(N)c(S(C)(=O)=O)sc3n2)cc1 | 1 | . | 2 | 2 | 10 | -5 | .
COc1ccc(NC(=O)c2ccc(CN(c3cc(Cl)ccc3C)S(=O)(=O)c3ccccc3)cc2)cc1OC | -1 | 21 | -2 | 3 | 7 | 8 | .
CCN=C1S/C(=C\c2cn(CC(=O)NCc3ccco3)c3ccccc23)C(=O)N1CC | 116* | . | 6 | 0 | 6 | 33 | 97*
COc1ccc(-c2c(-c3cc(OC)cc(OC)c3)n(C)c3ccc(-c4cnc(N)nc4)cc23)cc1 | 189* | . | 15 | 2 | . | 4 | 132*
Cc1ccc2c(n1)sc1c(-c3ccc(Br)cc3)c(C#N)c(N)nc12 | 61* | 15 | 17 | 0 | 9 | 41 | 43*
Cc1ccc(S(=O)(=O)NCCNC(=O)CN2CCOCC2)cc1 | -3 | 1 | . | 0 | 7 | 0 | .
Cc1cc(NC(=O)c2cc(-c3ccncc3)nc3ccccc23)ccc1Br | 66* | 86* | 11 | 2 | . | 44 | 44*
COc1ccc(OC)c(S(=O)(=O)Nc2cccc3c(O)cccc23)c1 | 3 | 17 | -2 | 0 | 16 | 31 | .
CCOC(=O)/C(C#N)=C\c1ccc(OCC(=O)Nc2ccc(C)cc2C)c(OC)c1 | 37* | -5 | -8 | 11 | 10 | 24 | 2
O=C(Nc1ccc(Br)cc1)c1cccc(-n2cnnn2)c1 | 3 | -8 | 3 | 5 | -5 | 24 | .
O=C(Nc1ccc2nn(-c3ccccc3)nc2c1)c1ccc(Br)o1 | 35* | -2 | 16 | 3 | 4 | -6 | 5
COc1ccccc1C(=O)N/N=C/c1c[nH]c2ccccc12 | 2 | 0 | 1 | 2 | 0 | -16 | .
CCn1nc(C)cc1C(=O)Sc1cccc(Br)c1 | 97* | 48 | -15 | 8 | 0 | 40 | 9
SMILES | XBP1 UPR activ | CSC inhib | Beta apoptosis | UPR CHOP act | SKKanGAS inh | Mdm2 MdmX PPI | XBP1 UPR conf
Cc1cc(C)n(-c2nc(NCCCO)c3c4c(sc3n2)CCCC4)n1 | 41* | 20 | 81* | -2 | 55* | 20 | 21
COc1cc2c(C)nc3c(cnn3-c3ccccc3)c2cc1OC | 2 | 12 | 5 | 5 | -30 | -61 | .
O=C(Nc1nc2ccccc2s1)c1cc2c(s1)-c1ccccc1OC2 | 134* | 5 | 24 | 24 | 0 | 36 | 93*
COc1cc(CN2CCCCC2)ccc1OCc1ccccc1 | 37* | 58 | -6 | 4 | -20 | -26 | 1
COc1cccc(CN2CC(C(=O)NCc3cnn(C)c3)CCC2=O)c1 (stereo not drawn) | -4 | -8 | -3 | 1 | -2 | -6 | .
Cc1nn(CC(=O)N2c3ccccc3NC(=O)C2(C)C)c(C)c1[N+](=O)[O-] | -2 | -3 | . | 2 | 2 | 0 | .
COc1cc(-c2ccc3oc(-c4ccsc4)cc3c2)cc(OC)c1OC | 61* | 5 | . | 6 | 3 | -6 | 32*
Cc1nc2cccc(C)n2c(=O)c1Cl | 38* | -5 | -3 | -2 | -1 | 7 | 4
O=C(Nc1ccc2c(c1)OCO2)Nc1ccc2c(c1)OCO2 | 4 | 0 | -1 | 5 | 0 | -102 | .
N=c1c2c(n(Cc3ccc(F)cc3)c3c1CCC3)CCC2 | 149* | . | . | -2 | -2 | 42 | 1
CCCOc1ccc(N2C(=O)CC(SC(=NC)Nc3ccc(F)cc3)C2=O)cc1 (stereo not drawn) | 0 | -2 | 0 | -1 | 2 | -15 | .
COc1ccccc1N1CCN(C(=O)Cn2ncc3c([nH]c4ccccc43)c2=O)CC1 | 0 | -5 | . | 2 | 5 | 30 | .
COC(=O)c1sccc1NC(=O)c1cc(-c2cccc(C)c2)nc2ccccc12 | 64* | -2 | 0 | -1 | -3 | 47 | 80*
COc1ccc(CCNC(=O)CC(c2ccccc2)c2cc(C)ccc2O)cc1OC (stereo not drawn) | 7 | -14 | . | 1 | -1 | 17 | .
O=C(NCCCn1ccnc1)c1nn2c(C(F)(F)F)cc(-c3ccc(Br)cc3)nc2c1Cl | 37* | -4 | 2 | 2 | 13 | 35 | 94*
N#CCC(=O)Nc1ccc(C(=O)NNC(=O)CCN2CCN(c3ccccc3)CC2)cc1 | -2 | -4 | -2 | 1 | . | -10 | .
COc1ccc(CNC(=O)Cc2cn(C)c3ccccc23)c(OC)c1 | 1 | -10 | 3 | 0 | -4 | 3 | .
O=C(Nc1ccccc1)C1=C[C@@H](c2coc3ccccc3c2=O)C[C@@H](OCc2ccc(CO)cc2)O1 | 1 | 0 | 3 | 2 | 16 | -9 | .
COc1ccc(/C=N/NC(=O)Nc2cccc3nsnc23)cc1OC | 74* | 1 | 18 | 7 | -10 | 49 | 25
Cc1ccc(-n2c(=O)c3c4c(sc3n3c(=S)[nH]nc23)CCC4)cc1 | 1 | 23 | -1 | 0 | 42 | 24 | .

Screening data from PubChem.
